Measured values taken from ChEMBL document CHEMBL1121891, “Structure--activity relationship in cinnamamides. 3. Synthesis and anticonvulsant activity evaluation of some derivatives of (E)- and (Z)-m-(trifluoromethyl)cinnamamide” (J Med Chem, 1981).
Calls of active or inactive are those of the source. The calls are words filed in the database; no cut-off is given here.

Assays:
[1] = system: Mus musculus; assay: Compound was evaluated for tremors after peroral administration; type: functional
Outline: (§1)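 Irwin observational test in fasted male albino mice given oral suspensions in 0.5% methocel by gavage. Doses were 25, 50, 100, 200, 400 and 800 mg/kg, with signs checked up to 6 h. The value is the dose giving 50% of maximal effect, interpolated graphically from the log dose/peak effect curve.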

[2] = system: Mus musculus; assay: Locomotor activity reduction after peroral administration; type: functional; outline: as §1
[3] = system: Mus musculus; assay: Compound was evaluated for minimum effective dose of clonic-type convulsions after peroral administration; E denotes absent from 25-800 mg/Kg; type: functional, organism-based
Outline: (§2)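 Fasted male albino mice received oral suspensions in 0.5% methocel by gavage at 25–800 mg/kg during Irwin-type behavioral observation, followed up to 6 h. The value is the minimum effective dose producing clonic-type convulsions.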

[4] = system: Mus musculus; assay: Compound was evaluated for positional passivity after peroral administration; E denotes absent from 25-800 mg/Kg; type: functional, organism-based; outline: as §1
[5] = system: Mus musculus; assay: Compound was evaluated for anticonvulsant activity in mouse after peroral administration.; type: functional; conditions: po
Outline: (§3)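 Male albino mice (Icem-CET, SPF Caw), 17–22 g, fasted 9 h; compounds suspended in 0.5% methocel and given by gavage at 0.2 mL/10 g. Antagonism of pentylenetetrazole seizures was scored in groups of 20 per dose, at four or five doses per compound. ED50 was derived by probit analysis with p = 0.05 fiducial limits. Inactives were tested at a single screening dose.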

[6] = system: Mus musculus; assay: Compound was evaluated for loss of righting reflex after peroral administration; type: functional; outline: as §1
[7] = Lethal dose after peroral administration; type: toxicity, organism-based; conditions: mouse, in vivo, po
[8] = system: Mus musculus; assay: Compound was evaluated for positional passivity after peroral administration; type: functional; outline: as §1
[9] = system: Mus musculus; assay: Compound was evaluated for anticonvulsant activity in mouse after peroral administration; IA is inactive at screening dose; type: functional, organism-based; outline: as §3
[10] = system: Mus musculus; assay: Compound was evaluated for tremors after peroral administration; E denotes absent from 25-800 mg/Kg; type: functional, organism-based; outline: as §1
[11] = system: Mus musculus; assay: Compound was evaluated for anticonvulsant activity in mouse after peroral administration; Not checked; type: functional, organism-based
[12] = system: Mus musculus; assay: Compound was evaluated for anticonvulsant activity in mouse after peroral administration; inactive at screening dose 100 mg/kg; type: functional, organism-based; set-up: dose 100 mg/kg; outline: as §3
[13] = system: Mus musculus; assay: Compound was evaluated for minimum effective dose of clonic-type convulsions after peroral administration; type: functional; conditions: po, read-out: MED; outline: as §2
[14] = system: Mus musculus; assay: Compound was evaluated for anticonvulsant activity in mouse after peroral administration; IA is Inactive at the screening dose; type: functional, organism-based; outline: as §3
[15] = system: Mus musculus; assay: Compound was evaluated for positional passivity after peroral administration; H denotes absent from 25-800 mg/Kg; type: functional, organism-based; outline: as §1

SMILES	Locomotor activity [2] [mg/kg]	ED50 [5] [mg/kg]	Reflex [6] [mg/kg]	LD50 [7] [mg/kg]	Passivity [8] [mg/kg]	further results
C/C(C(=O)NC1CC1)=C(\C)c1ccc(Cl)cc1	170	36.3	–	–	–	Reflex [1]: 600 mg/kg; MED [3]: Absent; Passivity [4]: Absent
C=CCNC(=O)/C=C/c1ccccc1	150	52.4	150	300	280	–
C/C(C(N)=O)=C(\C)c1ccccc1	400	–	–	> 800	800	ED50 [9]: inactive; Tremors [10]: Absent; MED [3]: Absent
C=CCNC(=O)/C=C(\C)c1ccccc1	150	65.8	150	450	250	–
C=CCNC(=O)/C(C)=C/c1ccccc1	200	53.8	150	600	280	–
C/C(C(N)=O)=C(\C)c1cccc(C(F)(F)F)c1	180	32.2	–	600	250	Tremors [10]: Absent; MED [3]: Absent
NC(=O)/C=C/c1cccc(C(F)(F)F)c1	70	23.2	70	600	200	–
C/C(=C\c1cccc(C(F)(F)F)c1)C(=O)NC1CC1	120	24.1	150	700	400	–
C/C(=C\c1cccc(C(F)(F)F)c1)C(N)=O	50	22.4	150	800	250	–
CCC1(c2ccccc2)C(=O)N=C([O-])NC1=O.[Na+] (stereo unspecified) [PHENOBARBITAL SODIUM]	180	6.1	110	–	180	–
C/C(C(=O)NC1CC1)=C(/C)c1cccc(C(F)(F)F)c1	80	17.4	100	140	180	–
C/C(C(=O)NC1CC1)=C(\C)c1cccc(C(F)(F)F)c1	800	65.5	–	> 800	–	Tremors [10]: Absent; MED [3]: Absent; Passivity [4]: Absent
C=CCNC(=O)/C(C)=C(\C)c1ccccc1	130	67	250	–	300	–
C/C(C(=O)NC1CC1)=C(/C)c1ccc(Cl)cc1	350	11.4	150	300	>800	–
C=CCNC(=O)/C(C)=C(\C)c1cccc(C(F)(F)F)c1	150	–	140	400	350	ED50 [11]: Not checked
C/C(C(=O)NC1CC1)=C(/C)c1ccccc1	100	55.9	150	500	250	–
C/C(C(=O)NC1CC1)=C(\C)c1ccc(Br)cc1	300	52.4	–	600	450	Tremors [10]: Absent; MED [3]: Absent
C/C(C(=O)NC1CC1)=C(\C)c1ccccc1	400	–	–	600	–	Reflex [1]: 300 mg/kg; Passivity [4]: Absent; ED50 [12]: inactive; minimal effective dose [13]: 400 mg/kg
C#CCNC(=O)/C(C)=C(\C)c1cccc(C(F)(F)F)c1	80	25.1	110	170	180	–
C=CCNC(=O)/C(C)=C(\C)c1ccc(Cl)cc1	70	18.6	70	300	90	–
C/C(C(N)=O)=C(/C)c1ccc(Cl)cc1	200	20.9	150	550	300	–
C#CCNC(=O)/C(C)=C(\C)c1ccc(Cl)cc1	60	10.6	200	–	400	–
C/C(C(N)=O)=C(/C)c1cccc(C(F)(F)F)c1	100	–	25	200	85	ED50 [14]: inactive
O=C(/C=C/c1cccc(C(F)(F)F)c1)NC1CC1	100	9.6	100	700	400	–
O=C1NC(=O)C(c2ccccc2)(c2ccccc2)N1 [PHENYTOIN]	150	9.11	250	–	–	Passivity [15]: inactive
